KCNQ1 act – potentiators or activators of human KCNQ1 potassium channel | P51787 | CHO-K1 KCNQ1, thallium flux FluxOR fluorescence; active compounds read high | B-score at 10 µM | 0.35% of 310,000 active;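 active means fluorescence ratio B-score, a plate-corrected score, at least three library SD, with initial intensity B-score within 5 SD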
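Schedule – 37 °C overnight plating, 90-min dark dye load, 20-min compound pretreatment · System – stable KCNQ1 CHO-K1 line · Probe or stimulus – thallium- and potassium-containing depolarizing buffer · Measured by – kinetic FluxOR fluorescence, 10 s baseline plus 110 s post-stimulus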
KCNQ1 block – blocks the human KCNQ1 potassium channel. 1.3% of 310,000 active. CHO-K1 KCNQ1, FluxOR thallium flux fluorescence; active compounds read high. B-score at 10 µM. P51787;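 active means compounds whose thallium flux B-score, printed positive for inhibition, exceeds three library SD while starting fluorescence stays within three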;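 further: channel opened by potassium depolarization with thallium stimulus after 20 min compound exposure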
Kir21 inh – inhibitors of mouse Kir2.1 inward-rectifier potassium channel | P35561 | HEK293-Kir2.1, FluxOR thallium flux fluorescence; active compounds read low | B-score at 10 µM | 0.85% of 310,000 active;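 active means fluorescence ratio B-score at or below minus 3 SD of library scores, with starting-brightness B-score within 2 SD, cut at about -4.2 in these data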;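 further: channel flux triggered by added potassium and thallium sulfate stimulus; B-score of peak minus minimum fluorescence over baseline after thallium stimulus; more negative B-score means stronger Kir2.1 block with less thallium influx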
Target sequence (P35561 whole entry, looked up): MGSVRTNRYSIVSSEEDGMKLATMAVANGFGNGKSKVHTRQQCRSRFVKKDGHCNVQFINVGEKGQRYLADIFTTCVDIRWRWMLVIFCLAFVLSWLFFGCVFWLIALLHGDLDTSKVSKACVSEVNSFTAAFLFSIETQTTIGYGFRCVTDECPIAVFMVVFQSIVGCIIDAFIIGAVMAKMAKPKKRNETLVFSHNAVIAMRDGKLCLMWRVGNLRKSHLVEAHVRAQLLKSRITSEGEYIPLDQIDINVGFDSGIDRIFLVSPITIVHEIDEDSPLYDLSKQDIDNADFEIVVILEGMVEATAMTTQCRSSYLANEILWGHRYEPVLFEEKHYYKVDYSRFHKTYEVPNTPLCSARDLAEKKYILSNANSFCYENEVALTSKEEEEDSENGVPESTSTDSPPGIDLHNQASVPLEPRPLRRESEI
hERG protect – hERG (human) protection from proarrhythmic block. Q12809. CHO-hERG, FluxOR thallium flux, dofetilide IC70 present. activation (rescue from dofetilide block), less the hit threshold, % at 10 µM. 0.51% of 310,000 active;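 active means activation above the mean of controls blocked by dofetilide plus 5 SD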;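 further: thallium influx through hERG after potassium depolarization seen as dye fluorescence rise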
KCNK9 block – blocks the human KCNK9 two-pore domain potassium channel. 1.2% of 310,000 active. B-score at 10 µM. AID 488922. Q9NPC2. HEK293 KCNK9, FluxOR thallium flux fluorescence; active compounds read low;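 active means ratio B-score over 3 SD below the library mean, with starting fluorescence within 5 SD of its mean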;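 further: negative B-score means less thallium flux so channel inhibition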
KCNK3 inh – human KCNK3 channel inhibition, primary screen; CHO-KCNK3 thallium flux, FluxOR fluorescence; active compounds read low; B-score at 10 µM; 0.84% of 340,000 active;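 active means B-score under library mean minus 4 SD, starting fluorescence ratio at most library mean plus 5 SD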;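 further: more negative B-score means stronger inhibition of thallium flux through KCNK3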
A number is an active result; 0 = inactive; - = no result shown. Hits are enriched below; roughly 3.7% of the tested compounds scored in any of these assays.

SMILES | KCNQ1 act | KCNQ1 block | Kir21 inh | hERG protect | KCNK9 block | KCNK3 inh
COc1cc(C)ccc1OCCCOc1ccccc1Cl | 0 | 0 | 0 | 0 | 0 | 0
Cc1ccc(-c2cc(-c3ccco3)c(C#N)c(=O)[nH]2)cc1 | 0 | 0 | 0 | 0 | 0 | 0
Cc1ccccc1NC(=O)COC(=O)c1c(-c2ccccc2)noc1C | - | - | - | - | - | 0
COc1cccc(C(=O)Nc2ccc3[nH]ncc3c2)c1 | 0 | 0 | 0 | 0 | 0 | 0
Cc1ccccc1N(C(=O)c1cccs1)c1nc2ccccc2s1 | 0 | 7 | 0 | 0 | 0 | 0
COc1ccc(S(=O)(=O)Cc2ccc(C(=O)N3CCN(c4cc(Cl)ccc4C)CC3)o2)cc1 | 0 | 6 | 0 | 0 | 0 | 0
Fc1cc(F)c2nc(N3CCCCC3)sc2c1 | 0 | 0 | 0 | 5.1 | 0 | 0
Cc1cc(C(=O)NNC(=O)c2ccc(C)c([N+](=O)[O-])c2)c(C)o1 | - | - | - | - | - | 0
CN(Cc1cccc(F)c1)C(=O)c1ccc(S(=O)(=O)N2CCOCC2)cc1 | - | - | - | - | - | 0
O=[N+]([O-])c1ccc(O)c(/C=N\N=C2c3ccccc3-c3ccccc32)c1 | 0 | 7 | 0 | 0 | 0 | 0
COc1ccc(OC)c2cc3ccccc3cc12 | - | - | - | - | - | -12
CCC(=O)NCCCCCCNC(=O)CC | 0 | 0 | 0 | 6.9 | 0 | 0
Cc1ccc(NNC(=O)c2cc(C(C)(C)C)nn2Cc2ccccc2)cc1 | 0 | 0 | 0 | 0 | 0 | 0
Cc1ccc(NC(=S)Nc2ccc(S(=O)(=O)Nc3ncccn3)cc2)cc1Cl | 0 | 10 | 0 | 0 | 0 | -
COc1ccc(CCC(C)Nc2cccc(F)c2)cc1 (centres undefined) | 0 | 0 | 0 | 0 | -6.6 | 0
O=C(Nc1ccc(F)cc1)C1CCC(CNc2c(N3CCCCC3)c(=O)c2=O)CC1 (centres undefined) | 0 | 0 | 0 | 0 | 0 | 0
O=C(Nc1ccccc1)c1oc2ccccc2c1NC(=O)C1CC1 | 0 | 0 | 0 | 0 | 0 | 0
O=C(NC1CCOc2ccccc21)c1ccccn1 (centres undefined) | 0 | 0 | 0 | 0 | 0 | 0
Cc1ccc(O)c(-c2cc(C(=O)Nc3ccc(S(=O)(=O)Nc4nc(C)cc(C)n4)cc3)[nH]n2)c1 | 0 | 0 | 0 | 0 | 0 | 0
Cc1cccc(C)c1NC(=O)CNC(=O)c1ccc(COc2ccccc2)cc1 | - | - | - | - | - | 0
CCOc1cc(C)c(-c2onc(C(F)(F)F)c2-c2csc(C)n2)c(O)c1 | 0 | 8 | 0 | 0 | 0 | 0
COc1ccc(Nc2ncnc3ccccc23)c(OC)c1 | 0 | 0 | 0 | 0 | 0 | 0
CN(CC(=O)Nc1ccc(C#N)cc1)Cc1ccc(Cl)cc1 | 0 | 0 | 0 | 0 | 0 | 0
CCOc1ccccc1-c1cc(C(=O)N/N=C/c2cccnc2)c2ccccc2n1 | 0 | 0 | 0 | 0 | 0 | 0
COc1ccc(Cl)cc1C(=O)CSc1nc(N)cc(N)n1 | 0 | 0 | -4.7 | 0 | 0 | 0
SMILES | KCNQ1 act | KCNQ1 block | Kir21 inh | hERG protect | KCNK9 block | KCNK3 inh
CCCCCOc1ccc(CSC(=N)N)cc1[N+](=O)[O-] | 0 | 0 | -8.5 | 0 | 0 | 0
CS(=O)(=O)N1CCc2cc(C(=O)Nc3ccc(Br)cc3)ccc21 | 0 | 0 | 0 | 0 | 0 | 0
CC(C)c1ccc(NC(=O)c2ccc(NS(C)(=O)=O)cc2)cc1 | 0 | 0 | 0 | 0 | 0 | 0
CC1CCCN(S(=O)(=O)c2cc3c4c(c2)CCN4C(=O)CC3)C1 (centres undefined) | 0 | 0 | 0 | 0 | 0 | 0
COc1ccc(CN(C)C(=O)COC(=O)c2ccc(-c3ccccc3)cc2)c(OC)c1OC | - | - | - | - | - | -9.26
CCOc1ccc(-n2c(-c3ccc(OC)cc3)c[n+]3c2CCCCC3)cc1 | 0 | 7 | 0 | 0 | 0 | 0
CC(=O)Nc1ccc([C@H]2[C@H](C)CC[C@H]3C(=O)N4[C@@H](CC[C@@H](C)[C@@H]4c4ccc(NC(C)=O)cc4)C(=O)N32)cc1 | 0 | 0 | 0 | 0 | 0 | -
COc1ccc(CC(=O)Nc2nc3ccccc3[nH]2)cc1 | 0 | 0 | 0 | 0 | 0 | 0
Cc1ccccc1NC(=S)NC(=O)c1cc(-c2ccccc2)nc2ccccc12 | 19 | 0 | 0 | 0 | 0 | 0
CCOc1ccc(/C=C2\SC(=S)N(N3C(=O)C4CC4C3=O)C2=O)cc1 (centres undefined) | 0 | 0 | 0 | 0 | 0 | 0
CCc1ccc(NC(=O)c2cc3c(C)nc4ccccc4c3o2)cc1 | 0 | 6 | 0 | 0 | 0 | 0
CSc1nc2c(c(=O)[nH]1)C(c1ccc(Br)cc1)CC(=O)N2 (centres undefined) | 0 | 0 | 0 | 11.1 | 0 | 0
Cc1cc(C)c(/C=N/NC(N)=O)c(C)c1/C=N/NC(N)=O | 0 | 0 | 0 | 0 | 0 | 0
CC(=O)C(=Nc1ccc(Cl)cc1Cl)NNc1cccc(Cl)c1 | 0 | 10 | 0 | 0 | 0 | 0
Cc1cc(C)c(S(=O)(=O)Nc2ccc(N(C)C)cc2)c(C)c1-n1cnnn1 | 0 | 0 | 0 | 0 | 0 | 0
CCOC(=O)c1[nH]c(=O)[nH]c1COC(=O)c1cc2ccccc2o1 | 0 | 0 | 0 | 6.2 | 0 | 0
COc1cc(CN(C)CCc2ccccc2)ccc1OCc1ccccc1 | 0 | 0 | -7.6 | 0 | 0 | 0
O=C(CSc1nc2ccccc2c(=O)[nH]1)Nc1ccc(C(=O)O)cc1 | 0 | 0 | 0 | 0 | 0 | 0
O=C(Cc1ccccc1)Nc1cccc(-c2nnc(-c3ccco3)o2)c1 | 0 | 0 | 0 | 0 | 0 | 0
COc1cc(CNCCO)cc(Br)c1OCc1ccccc1Cl | 0 | 0 | -13 | 0 | 0 | 0
Cc1c(C#N)c2ccccc2n1C | 0 | 0 | 0 | 0 | 0 | 0
Cc1cc(C)nc(SCc2ccc(C(=O)N/N=C/c3ccco3)cc2)n1 | 0 | 0 | -4.32 | 0 | 0 | 0
NC(=O)COC(=O)c1oc2ccccc2c1CSc1ccc(Cl)cc1 | 0 | 0 | 0 | 0 | 0 | 0
